Data from ChEMBL document CHEMBL1136119, “Novel IKK inhibitors: beta-carbolines” (Bioorg Med Chem Lett, 2003).

Assays:
[1] = target: Protein kinase C (PKC); experiment: Inhibitory activity against protein kinase C.; assay type: protein assay
[2] = target: T1, Inhibitor of nuclear factor kappa-B kinase subunit beta (Homo sapiens, UniProt O14920); experiment: Inhibitory activity against IkappaB kinase(IKK) isolated from HeLa cells activated with recombinant […] in an ELISA phosphorylation assay.; assay type: cell-free
T1 sequence (O14920 whole entry): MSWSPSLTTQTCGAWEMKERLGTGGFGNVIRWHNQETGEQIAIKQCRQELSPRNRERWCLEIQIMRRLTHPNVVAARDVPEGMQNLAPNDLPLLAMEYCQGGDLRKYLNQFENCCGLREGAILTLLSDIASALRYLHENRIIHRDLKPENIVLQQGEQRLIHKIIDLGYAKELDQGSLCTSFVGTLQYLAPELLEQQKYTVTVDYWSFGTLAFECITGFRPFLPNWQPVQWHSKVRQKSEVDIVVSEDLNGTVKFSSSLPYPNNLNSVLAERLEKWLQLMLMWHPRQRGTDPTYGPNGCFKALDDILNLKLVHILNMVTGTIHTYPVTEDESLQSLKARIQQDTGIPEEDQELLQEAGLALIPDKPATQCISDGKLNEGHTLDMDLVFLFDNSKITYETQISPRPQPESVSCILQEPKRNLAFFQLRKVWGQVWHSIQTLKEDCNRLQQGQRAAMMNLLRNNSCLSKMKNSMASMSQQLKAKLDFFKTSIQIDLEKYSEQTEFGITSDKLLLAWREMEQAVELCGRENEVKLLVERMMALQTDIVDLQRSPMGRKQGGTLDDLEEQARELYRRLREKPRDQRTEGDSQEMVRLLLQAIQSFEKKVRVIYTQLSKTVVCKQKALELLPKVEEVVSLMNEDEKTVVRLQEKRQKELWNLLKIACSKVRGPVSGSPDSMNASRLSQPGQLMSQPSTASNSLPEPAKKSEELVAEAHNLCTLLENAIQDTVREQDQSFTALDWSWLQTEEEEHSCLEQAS

[3] = target: T2, cAMP-dependent protein kinase (PKA) (Homo sapiens, UniProt P22694+P17612+P22612); experiment: Inhibitory activity against protein kinase A.; assay type: protein assay
[4] = target: Casein kinase II (Homo sapiens, UniProt P19784+P67870+P68400); experiment: Inhibitory activity against CKII kinase.; assay type: protein-complex assay
[5] = target: NF-kappa-B essential modulator (Homo sapiens, UniProt Q9Y6K9); experiment: Inhibition of GST-IkB phosphorylation by TNF-alpha stimulated HeLa cell lysate (IP-IKKgamma); assay type: functional, cell-free
Summary of the method: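 Endogenous IKK complex immunoprecipitated with anti-IKKγ antibody from HeLa cells stimulated with TNF-α (20 ng/mL, 5 min) and lysed in NP-40 IP buffer; beads preincubated with varying inhibitor concentrations 30 min at 30 °C; reaction started with bacterially expressed GST-IκB[5-55] plus MgATP with [γ-32P]ATP, 30 min at 30 °C; phosphorylated substrate quantified by SDS-PAGE and phosphorimaging; IC50.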

[6] = system: Mus musculus; experiment: Systemic level of TNF-alpha after oral administration in mice; assay type: functional
Summary of the method: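 Female BALB/c mice given compound orally (50 mg/kg, 5 mL/kg), followed by intraperitoneal E. coli LPS (serotype 0127:B8); blood taken by cardiac puncture into heparin after CO2 euthanasia, spun at 4 °C, and plasma TNF-α measured relative to vehicle-treated controls.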

[7] = target: T2, cAMP-dependent protein kinase (PKA); experiment: Inhibition of Protein kinase A at 25 uM; assay type: protein assay
[8] = target: Protein kinase C (PKC) (Homo sapiens) (UniProt O94806+P41743+P17252+P05129+Q05655+P05771+Q05513+Q02156+P24723+Q15139+Q04759); experiment: Inhibition of Protein kinase C at 25 uM; assay type: protein assay
[9] = target: Casein kinase II (Homo sapiens) (UniProt P67870+P68400+P19784); experiment: Inhibition of the casein kinase CKII at 25 uM; assay type: protein-complex assay
[10] = system: HeLa; experiment: Inhibition of IkappaB kinase(IKK) from HeLa cells activated by recombinant MEKK1 in ELISA at 25 uM; assay type: cell-based; conditions: Homo sapiens

Sequence of Casein kinase II (P67870 whole entry): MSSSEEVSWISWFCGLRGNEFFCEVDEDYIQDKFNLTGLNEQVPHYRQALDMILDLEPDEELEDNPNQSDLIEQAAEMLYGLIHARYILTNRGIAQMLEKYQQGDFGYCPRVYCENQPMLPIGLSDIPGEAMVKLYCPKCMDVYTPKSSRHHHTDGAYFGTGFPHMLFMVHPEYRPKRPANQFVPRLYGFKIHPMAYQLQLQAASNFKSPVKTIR
Sequence of Casein kinase II (P68400 whole entry): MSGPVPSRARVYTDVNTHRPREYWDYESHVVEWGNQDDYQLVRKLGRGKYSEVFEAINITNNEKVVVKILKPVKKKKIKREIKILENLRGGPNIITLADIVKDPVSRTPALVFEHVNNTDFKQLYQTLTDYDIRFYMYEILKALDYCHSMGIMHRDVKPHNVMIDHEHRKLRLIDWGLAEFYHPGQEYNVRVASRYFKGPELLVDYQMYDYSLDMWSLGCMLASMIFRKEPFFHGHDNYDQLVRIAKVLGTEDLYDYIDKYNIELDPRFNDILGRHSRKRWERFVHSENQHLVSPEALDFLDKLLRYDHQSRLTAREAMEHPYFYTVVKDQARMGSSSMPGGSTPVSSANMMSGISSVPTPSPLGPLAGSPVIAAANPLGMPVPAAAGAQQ
Sequence of Casein kinase II (P19784 whole entry): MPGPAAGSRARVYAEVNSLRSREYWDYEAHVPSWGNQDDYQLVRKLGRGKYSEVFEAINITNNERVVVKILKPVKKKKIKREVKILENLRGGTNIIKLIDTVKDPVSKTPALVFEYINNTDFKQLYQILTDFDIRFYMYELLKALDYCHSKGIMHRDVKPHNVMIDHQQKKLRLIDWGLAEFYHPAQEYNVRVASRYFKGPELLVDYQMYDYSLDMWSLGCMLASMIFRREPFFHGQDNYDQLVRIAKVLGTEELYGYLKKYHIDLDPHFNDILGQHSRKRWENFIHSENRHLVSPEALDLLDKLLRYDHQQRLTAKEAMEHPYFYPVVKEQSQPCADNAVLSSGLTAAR
Sequence of NF-kappa-B essential modulator (Q9Y6K9 whole entry): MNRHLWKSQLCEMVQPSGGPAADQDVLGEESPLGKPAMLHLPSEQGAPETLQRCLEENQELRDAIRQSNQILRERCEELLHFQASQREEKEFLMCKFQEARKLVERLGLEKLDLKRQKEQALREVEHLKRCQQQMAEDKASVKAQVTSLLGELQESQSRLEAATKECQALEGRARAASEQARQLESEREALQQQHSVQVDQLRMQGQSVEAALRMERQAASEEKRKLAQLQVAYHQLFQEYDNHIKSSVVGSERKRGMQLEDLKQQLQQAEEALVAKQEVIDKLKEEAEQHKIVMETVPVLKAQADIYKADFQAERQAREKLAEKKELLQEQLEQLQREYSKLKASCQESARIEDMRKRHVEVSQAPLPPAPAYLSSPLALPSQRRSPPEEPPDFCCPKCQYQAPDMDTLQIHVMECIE

SMILES	IC50 [1]	IC50 [2]	IC50 [3]	IC50 [4]	EC50 [5]	Reduction [6]	inhibition [7]	inhibition [8]	inhibition [9]	inhibition [10]
Brc1ccc2[nH]c3cnccc3c2c1	> 25 µM	0.6 µM	> 25 µM	> 25 µM						
c1ccc2c(c1)[nH]c1cnccc12 [NORHARMANE]	> 25 µM	15 µM	> 25 µM	> 25 µM						
O=C(Nc1cc(Cl)cc2c1[nH]c1cnccc12)c1cccnc1	> 25 µM	0.1 µM	> 25 µM	> 25 µM	0.15 µM	60%				
O=C(Oc1c(Cl)cc2c3cc[nH]cc-3nc2c1Cl)N1CCOCC1		3.2 µM								
COC(=O)Nc1cc(Cl)cc2c3cc[nH]cc-3nc12	> 25 µM	0.7 µM	> 25 µM	> 25 µM						
CS(=O)(=O)Nc1cc(Cl)cc2c3cc[nH]cc-3nc12	> 25 µM	8.3 µM	> 25 µM	> 25 µM						
O=C(CCCO)Nc1cc(Cl)cc2c3cc[nH]cc-3nc12	> 25 µM	> 20 µM	> 25 µM	> 25 µM						
Nc1cc(Cl)cc2c3cc[nH]cc-3nc12		1.3 µM								
N#Cc1ccc2[nH]c3cnccc3c2c1		1.1 µM								
COc1c(Cl)cc2c3cc[nH]cc-3nc2c1Cl	> 25 µM	0.17 µM	> 25 µM	> 25 µM						
O=C(Nc1cc(Cl)cc2c1[nH]c1cnccc12)c1ccccn1	> 25 µM	1 µM	> 25 µM	> 25 µM						
COc1cccc(C(=O)Nc2cc(Cl)cc3c2[nH]c2cnccc23)c1	> 25 µM	0.6 µM	> 25 µM	> 25 µM						
CNc1cc(Cl)cc2c3cc[nH]cc-3nc12		1.8 µM								
Clc1cc(Cl)c2[nH]c3cnccc3c2c1	> 25 µM	0.2 µM	> 25 µM	> 25 µM						
Fc1ccc2[nH]c3cnccc3c2c1	> 25 µM	2 µM	> 25 µM	> 25 µM						
COc1ccc(C(=O)Nc2cc(Cl)cc3c2[nH]c2cnccc23)cc1	> 25 µM	1.3 µM	> 25 µM	> 25 µM						
O=S(=O)(Nc1cc(Cl)cc2c1[nH]c1cnccc12)c1ccccc1	> 25 µM	> 20 µM	> 25 µM	> 25 µM						
CCOc1c(Cl)cc2c3cc[nH]cc-3nc2c1Cl	> 25 µM	0.14 µM	> 25 µM	> 25 µM						

SMILES	IC50 [1]	IC50 [2]	IC50 [3]	IC50 [4]	EC50 [5]	Reduction [6]	inhibition [7]	inhibition [8]	inhibition [9]	inhibition [10]
Clc1ccc2[nH]c3cnccc3c2c1	> 25 µM	0.6 µM	> 25 µM	> 25 µM						
O=[N+]([O-])c1cc(Cl)cc2c3cc[nH]cc-3nc12	> 25 µM	4 µM	> 25 µM	> 25 µM						
CNC(=O)Nc1cc(Cl)cc2c3cc[nH]cc-3nc12	> 25 µM	> 20 µM	> 25 µM	> 25 µM						
COc1ccc2[nH]c3cnccc3c2c1Br	15 µM	1 µM		2 µM			10%	65%	75%	90%
O=C(Nc1cc(Cl)cc2c1[nH]c1cnccc12)N1CCOCC1	> 25 µM	> 20 µM	> 25 µM	> 25 µM						
CC(=O)Nc1cc(Cl)cc2c3cc[nH]cc-3nc12	> 25 µM	0.6 µM	> 25 µM	> 25 µM						
Clc1cc2c3cc[nH]cc-3nc2c(Cl)c1OCC1CCCCC1	> 25 µM	3 µM	> 25 µM	> 25 µM						
COc1ccccc1C(=O)Nc1cc(Cl)cc2c1[nH]c1cnccc12	> 25 µM	> 20 µM	> 25 µM	> 25 µM						
CN(C)c1cc(Cl)cc2c3cc[nH]cc-3nc12		1.8 µM								
O=C(Nc1cc(Cl)cc2c1[nH]c1cnccc12)c1ccncc1	> 25 µM	0.3 µM	> 25 µM	> 25 µM						
Clc1cc2c([nH]c3cnccc32)c(Cl)c1OCC1CC1	> 25 µM	0.08 µM	> 25 µM	> 25 µM						
FC(F)(F)c1ccc2[nH]c3cnccc3c2c1		1.1 µM								
COc1ccc2[nH]c3cnccc3c2c1	> 25 µM	4 µM	> 25 µM	> 25 µM						
O=C(Nc1cc(Cl)cc2c1[nH]c1cnccc12)c1ccccc1	> 25 µM	0.7 µM	> 25 µM	> 25 µM						
O=C(Cc1ccccn1)Nc1cc(Cl)cc2c1[nH]c1cnccc12	> 25 µM	3 µM	> 25 µM	> 25 µM						
Clc1cc(NCc2ccccc2)c2[nH]c3cnccc3c2c1	> 25 µM	> 20 µM	> 25 µM	> 25 µM						
Oc1c(Cl)cc2c3cc[nH]cc-3nc2c1Cl	> 25 µM	11 µM	> 25 µM	> 25 µM						
